One series deals with MurJ. The experiment in a line: Native mass spectrometry, direct binding to MurJ. Particulars: 3 µM compound added to MurJ. Put shortly:
(§1)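 Purified MurJ was buffer-exchanged into 200 mM ammonium acetate pH 8.0 with 2× critical micelle concentration LDAO and infused via gold-coated capillaries. Settings were capillary 1.1 kV, m/z 1,000–20,000, S-lens RF 100%, HCD 200 V, trapping gas 7.5, 200 °C, resolution 12,500, noise level 3, and no in-source dissociation.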

Series [1] relates to VIE (5 strains), ATCC® MP-1™ panel. The experiment in a line: MIC, extended VIE panel. It is filed as cell-based, Enterococci. Particulars: range over 5 strains, broth microdilution, 37 °C, 20 h.
The test system of a further series is MurJ:lipid II complex. The experiment in a line: Native mass spectrometry, MurJ:lipid II complex. It is filed as binding. The settings on record: 5 µM MurJ with 3 µM lipid II, then 7 µM compound. Put shortly:
as §1

The subject of series [2] is peptidoglycan precursors D-Ala-D-Lac. The settings on record: remodeling of peptidoglycan precursors from D-Ala-D-Ala to D-Ala-D-Lac; cited from earlier work.
For another series, the system named is HEK293 cells. Description: MTT viability assay, HEK293. It is filed as cell-based, human. The settings on record: 500 μg/mL, 48 h, relative to 1% (v/v) DMSO vehicle control; n = 3. Put shortly:
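HEK293 cells were kept in DMEM with 10% (v/v) FBS, 1% (v/v) penicillin/streptomycin and 4.5 g/L glucose at 37 °C, 5% CO2, passaged tri-weekly. MTT viability was measured after test compound at 500 μg/mL and normalized to 1% (v/v) DMSO vehicle. The positive control was the cytotoxic peptide NaD1 at 50 μM. Three technical replicates were run, with unpaired two-tailed Student's t tests.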
(In general: Tetrazolium assays rely on reduction of a dye to a coloured formazan, in cell work by metabolically active cells.)

Another series has as its target acetyl-Lys-D-Ala-D-Lac. The experiment in a line: Microscale thermophoresis binding, D-Ala-D-Lac tripeptide. The settings on record: MST, fluorescently labeled tripeptide, 25 °C; N = 3, ±S.D.; n.b.: no binding. Put shortly: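 The tripeptide was labelled with an amine-reactive red NHS dye and mixed 1:1 with aqueous test compound (final 200 μM to 6.1 nM). Mixtures were incubated 5 min at 25 °C and read at 25 °C with 20% LED and 20% IR laser power (30 s on, 5 s off). The thermophoresis + T-jump signal from three independent runs was fitted to a single-site binding model.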
Background: MST reads how a fluorescent partner responds to local heating, with and without ligand.

Structures are written as SMILES.

Take `CN[C@H](CC(C)C)C(=O)N[C@H]1C(=O)N[C@@H](CC(N)=O)C(=O)N[C@H]2C(=O)N[C@H]3C(=O)N[C@H](C(=O)N[C@H](C(=O)O)c4cc(O)cc(O)c4-c4cc3ccc4O)[C@H](O)c3ccc(c(Cl)c3)Oc3cc2cc(c3O[C@@H]2O[C@H](CO)[C@@H](O)[C@H](O)[C@H]2O[C@H]2C[C@](C)(N)[C@H](O)[C@H](C)O2)Oc2ccc(cc2Cl)[C@H]1O` [Vancomycin]: the “Direct binding to MurJ (native mass spectra)” value with MurJ was “no binding was observed”. The “MIC, VIE (5 strains)” value in series [1] fell in the range of 8 to 16 µg/mL. Also, the “Ternary complex formation with MurJ:lipid II (native mass spectra)” value in the series on MurJ:lipid II complex was “expected ternary complex was formed”. The “Reduction of vancomycin binding and antimicrobial activity” value in series [2] is 1,000 fold. The “Viability of HEK293 cells (MTT)” value in the series on HEK293 cells was “significant decrease in the viability”. On acetyl-Lys-D-Ala-D-Lac, the “KD, acetyl-Lys-D-Ala-D-Lac” value is listed as “no binding was observed”.
